Test results: publication PMC4636097 (Drug Design, Development and Therapy, 2015)

Columns and labels:
[1] = test system: pooled HIMs (human intestinal microsomes); assay: Kinetics of OMT metabolism; type: in vitro ADME; conditions: pooled HIM, formation of MT, biphasic metabolism equation
[2] = biological target: cDNA-expressed human CYP3A4 (Homo sapiens, UniProt P08684); assay: Metabolism of OMT in recombinant human CYP enzymes: CYP3A4; type: in vitro ADME; conditions: OMT 50 μM, 0.08 mg/mL enzyme, NADPH-regenerating system, 37°C, 1.5 hours
[3] = test system: other cDNA-expressed CYP enzymes (CYP1A1, CYP1A2, CYP1B1, CYP2A6, CYP2B6, CYP2C8, CYP2C19, CYP2D6, CYP2E1, CYP3A5); assay: Metabolism of OMT in recombinant human CYP enzymes: other isoforms; type: in vitro ADME; conditions: OMT 50 μM, 0.08 mg/mL enzyme, NADPH-regenerating system, 37°C, 1.5 hours
HLMs [4] = assay: Identification of OMT metabolite in HLMs; type: in vitro ADME, human; conditions: HLMs and NADPH, 37°C, 1.5 hours; metabolite identified as MT
Method in brief: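 Test compound at 50, 100 or 200 μM with pooled human liver microsomes (0.1 mg/mL) in 50 mM KPI pH 7.4 and a glucose-6-phosphate/MgCl2/G6P dehydrogenase system, started with NADP. Controls lacked NADP. Run at 37°C for 1.5 h with shaking, then CH2Cl2 extraction. UPLC and Q-TOF MS (positive ESI); metabolite assigned by chromatographic behaviour and MS fragmentation. Triplicate.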

HLMs [5] = assay: Effects of different oxygen contents on the metabolism of OMT in HLMs; type: in vitro ADME, human; conditions: OMT 50 μM, enzyme inactivated in boiled water for 2 h, ventilation for 30 s
[6] = test system: pooled HLMs (human liver microsomes); assay: Kinetics of OMT metabolism; type: in vitro ADME; conditions: pooled HLM, formation of MT, biphasic metabolism equation
[7] = oral administration; cited from earlier work

Sequence of cDNA-expressed human CYP3A4 (P08684 whole entry, canonical isoform): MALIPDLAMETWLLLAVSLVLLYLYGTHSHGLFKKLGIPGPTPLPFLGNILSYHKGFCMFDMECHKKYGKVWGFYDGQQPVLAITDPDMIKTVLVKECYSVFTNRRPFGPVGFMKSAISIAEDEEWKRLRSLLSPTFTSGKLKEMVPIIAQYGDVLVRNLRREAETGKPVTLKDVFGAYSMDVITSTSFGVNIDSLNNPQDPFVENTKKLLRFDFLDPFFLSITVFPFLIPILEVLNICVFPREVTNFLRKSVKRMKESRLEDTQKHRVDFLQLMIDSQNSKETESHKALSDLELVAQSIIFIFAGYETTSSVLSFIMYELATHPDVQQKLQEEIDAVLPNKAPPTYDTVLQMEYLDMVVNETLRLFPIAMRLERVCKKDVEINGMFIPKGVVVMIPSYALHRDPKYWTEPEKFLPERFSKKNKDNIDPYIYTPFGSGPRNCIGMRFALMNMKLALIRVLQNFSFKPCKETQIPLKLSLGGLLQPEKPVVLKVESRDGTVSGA

metabolites found in HLMs (HLMs [4]): only one metabolite was found in HLMs
metabolites in the inactivated enzyme test (HLMs [5]): no metabolites were observed
Structure (SMILES): O=C1CCC[C@@H]2[C@H]3CCC[N+]4([O-])CCC[C@@H](CN12)[C@@H]34 (stereo partly shown) [OMT, Oxymatrine]
Vmax [1]: 0.46 ± 0.05 nmol/min/mg
formation of MT by CYP3A4 [2]: contributed greatly to the formation of MT
formation of MT by other cDNA-expressed CYP enzymes [3]: only a small amount of MT could be detected
Vmax [6]: 1.49 ± 0.24 nmol/min/mg
oral absolute bioavailability [7]: 6.79%
